Measured values as given in ChEMBL document CHEMBL1129963, “Sulfonimidamide analogs of oncolytic sulfonylureas” (J Med Chem, 1997).
In brackets after ≈: the same amount, converted by molar mass.

Columns and labels:
CCRF-CEM = experiment: In vitro cytotoxicity against CCRF-CEM cells; type: functional, cell-based; conditions: Homo sapiens
In short: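 CCRF-CEM cells were grown in culture for 72 h with compound. The value is the concentration that inhibited growth to 50% of control growth.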

Mus musculus [1] = experiment: In vivo antitumor activity against subaxillary implanted 6C3HED lymphosarcoma implanted in C3H mice at a dose of 300 mg/kg administered perorally twice daily for a period of 8 days.; type: functional; conditions: 192 h, route oral
In short: (§1)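 6C3HED lymphosarcoma was carried in C3H mice. Compound was dosed at the stated route and schedule for 8 days (daily, twice daily, or days 1, 3, 5, 7) and tumor growth inhibition was scored against controls. The table value is the lowest dose giving >80% inhibition, or the highest dose tested. Deaths per group were recorded.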

Mus musculus [2] = experiment: In vivo antitumor activity against subaxillary implanted 6C3HED lymphosarcoma implanted in C3H mice at a dose of 150 mg/kg administered perorally twice daily for a period of 8 days.; type: functional; conditions: Mus musculus, 6C3HED, po, 192 h; in short: as §1
Mus musculus [3] = experiment: In vivo antitumor activity of compound against subaxillary implanted 6C3HED lymphosarcoma implanted in C3H mice at a dose of 200 mg/kg administered perorally twice daily for a period of 8 days.; type: functional; conditions: 192 h, route oral; in short: as §1
Mus musculus [4] = experiment: In vivo antitumor activity against subaxillary implanted 6C3HED lymphosarcoma implanted in C3H mice at a dose of 300 mg/kg administered perorally daily for a period of 8 days.; type: functional; conditions: 192 h, route oral; in short: as §1
Mus musculus [5] = experiment: In vivo antitumor activity of compound against subaxillary implanted 6C3HED lymphosarcoma implanted in C3H mice at a dose of 50 mg/kg administered perorally twice daily for a period of 8 days.; type: functional; conditions: 192 h, route oral; in short: as §1
Mus musculus [6] = experiment: In vivo antitumor activity of compound against subaxillary implanted 6C3HED lymphosarcoma implanted in C3H mice at a dose of 150 mg/kg administered intraperitoneally daily for a period of 8 days.; type: functional; conditions: ip, 192 h, route intraperitoneal; in short: as §1
Mus musculus [7] = experiment: In vivo antitumor activity of compound against subaxillary implanted 6C3HED lymphosarcoma implanted in C3H mice at a dose of 300 mg/kg administered intraperitoneally daily for a period of 8 days.; type: functional; conditions: ip, 192 h, route intraperitoneal; in short: as §1
[8] = Metabolic breakdown to the o-sulfate of p-chloroaniline (2-amino-5-chlorophenyl sulfate) by giving 100 mg/kg oral doses of the compound; type: ADME, organism-based; design: dose 100 mg/kg, route oral; conditions: in vivo
In short: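 Groups of two to four mice received single 100 mg/kg oral doses of each compound. Urine was pooled over 0-24 h, and the 2-amino-5-chlorophenyl sulfate excreted in 24 h per mouse was quantified as the marker of p-chloroaniline release.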

Mus musculus [9] = experiment: In vivo antitumor activity of compound against subaxillary implanted 6C3HED lymphosarcoma implanted in C3H mice at a dose of 150 mg/kg administered perorally twice daily for a period of 8 days; Toxic; type: functional, organism-based; design: dose 150 mg/kg; in short: as §1
Mus musculus [10] = experiment: In vivo antitumor activity of compound against subaxillary implanted 6C3HED lymphosarcoma implanted in C3H mice at a dose of 25 mg/kg administered perorally twice daily for a period of 8 days.; type: functional; conditions: route oral
In short: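 Oral dosing twice daily for 8 days in C3H mice bearing 6C3HED lymphosarcoma. Read-out is percent tumor growth inhibition relative to controls, with deaths per group also recorded. The full in vivo protocol is given in an earlier report.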

Mus musculus [11] = experiment: In vivo antitumor activity of compound against subaxillary implanted 6C3HED lymphosarcoma implanted in C3H mice at a dose of 75 mg/kg administered perorally twice daily for a period of 8 days.; type: functional; conditions: 192 h, route oral; in short: as §1
Mus musculus [12] = experiment: In vivo antitumor activity of compound against subaxillary implanted 6C3HED lymphosarcoma implanted in C3H mice at a dose of 243 mg/kg administered intraperitoneally daily for a period of 8 days.; type: functional; conditions: ip, 192 h, route intraperitoneal; in short: as §1
Mus musculus [13] = experiment: In vivo antitumor activity of compound against subaxillary implanted 6C3HED lymphosarcoma implanted in C3H mice at a dose of 19 mg/kg administered perorally on days 1, 3, 5, 7; type: functional; conditions: route oral; in short: as §1
Mus musculus [14] = experiment: In vivo antitumor activity of compound against subaxillary implanted 6C3HED lymphosarcoma implanted in C3H mice at a dose of 150 mg/kg administered perorally daily for a period of 8 days.; type: functional; conditions: 192 h, route oral; in short: as §1

SMILES	IC50 (CCRF-CEM)	inhibition in vivo at 300 mg/kg (Mus musculus [1])	other results
N[S+]([O-])(=NC(=O)Nc1ccc(Cl)cc1)c1ccccc1 (centres undefined)	> 20 µg/mL	0%	
CCN[S+]([O-])(=NC(=O)Nc1ccc(Cl)cc1)c1ccc(C)cc1 (centres undefined)	13.8 µg/mL (≈ 39.2 µM)		inhibition in vivo at 150 mg/kg (Mus musculus [2]): 87%
CC(=O)N(C)[S+]([O-])(=NC(=O)Nc1ccc(Cl)cc1)c1ccc(C)cc1 (centres undefined)	9.6 µg/mL (≈ 25.3 µM)		inhibition in vivo at 150 mg/kg (Mus musculus [2]): 98%
Cc1cc(C)cc([S+](N)([O-])=NC(=O)Nc2ccc(Cl)cc2)c1 (centres undefined)	20 µg/mL (≈ 59.2 µM)		inhibition in vivo at 200 mg/kg (Mus musculus [3]): 77%
CC(=O)N[S+]([O-])(=NC(=O)Nc1ccc(Cl)cc1)c1ccc(C)cc1 (centres undefined)	> 20 µg/mL	84%	
Cc1ccc([S+](N)([O-])=NC(=O)Nc2ccc(Cl)cc2)cc1 (stereo in doubt; 14)	> 20 µg/mL		inhibition in vivo at 300 mg/kg (Mus musculus [4]): 89%; inhibition in vivo at 50 mg/kg (Mus musculus [5]): 95%; inhibition in vivo at 150 mg/kg (Mus musculus [6]): 92%; inhibition in vivo at 300 mg/kg (Mus musculus [7]): 98%; Activity [8]: < 0.2 µM
Cc1cc([S+](N)([O-])=NC(=O)Nc2ccc(Cl)cc2)cc(C)c1Cl (centres undefined)	6.2 µg/mL (≈ 16.7 µM)	0%	
Cc1ccc([S+]([O-])(=NC(=O)Nc2ccc(Cl)cc2)N(C)C)cc1 (centres undefined)	> 20 µg/mL	63%	
CN[S+]([O-])(=NC(=O)Nc1ccc(Cl)cc1)c1ccc2c(c1)CCC2 (centres undefined)	10.8 µg/mL (≈ 29.7 µM)		inhibition in vivo at 150 mg/kg (Mus musculus [2]): 75%
N[S+]([O-])(=NC(=O)Nc1ccc(Cl)cc1)c1ccc(C(F)(F)F)cc1 (centres undefined)	15.2 µg/mL (≈ 40.2 µM)		inhibition (Mus musculus [9]): Toxic; Lethality (Mus musculus [10]): 100%
Cc1ccc([S+]([O-])(=NC(=O)Nc2ccc(Cl)cc2)Nc2ccccc2)cc1 (centres undefined)	7 µg/mL (≈ 17.5 µM)		inhibition in vivo at 300 mg/kg (Mus musculus [4]): 5%
Cc1ccc([S+]([O-])(=NC(=O)Nc2ccc(Cl)cc2)NCCCO)cc1 (centres undefined)	> 20 µg/mL	89%	
Cc1ccc([S+]([O-])(=NC(=O)Nc2ccc(Cl)cc2)NC(C)C)cc1 (centres undefined)	1.4 µg/mL (≈ 3.83 µM)		inhibition in vivo at 75 mg/kg (Mus musculus [11]): 86%
Cc1ccc([S+](N)([O-])=NC(=O)Nc2ccc(Cl)c(Cl)c2)cc1 (centres undefined)	> 20 µg/mL	14%	
Cc1ccc([S+](N)([O-])=NC(=O)Nc2ccc(F)cc2)cc1 (centres undefined)	> 20 µg/mL	0%	
CC(=O)OCc1ccc([S+](N)([O-])=NC(=O)Nc2ccc(Cl)cc2)cc1 (centres undefined)	> 20 µg/mL		inhibition in vivo at 50 mg/kg (Mus musculus [5]): 87%
CCCN[S+]([O-])(=NC(=O)Nc1ccc(Cl)cc1)c1ccc(C)cc1 (centres undefined)	10.9 µg/mL (≈ 29.8 µM)		inhibition in vivo at 300 mg/kg (Mus musculus [4]): 69%
Cc1ccc([S+]([O-])(=NC(=O)Nc2ccc(Cl)cc2)NCCc2ccccc2)cc1 (centres undefined)	5.3 µg/mL (≈ 12.4 µM)	48%	
Cc1ccc(NC(=O)N=[S+](N)([O-])c2ccc(C)cc2)cc1 (centres undefined)	> 20 µg/mL		inhibition in vivo at 300 mg/kg (Mus musculus [4]): 40%
N[S+]([O-])(=NC(=O)Nc1ccc(Cl)cc1)c1ccc(C(=O)O)cc1 (centres undefined)			inhibition in vivo at 243 mg/kg (Mus musculus [12]): 0%
Cc1ccc([S+](N)([O-])=NC(=O)Nc2ccc(OCc3ccccc3)cc2)cc1 (centres undefined)	> 20 µg/mL	5%	
COC(=O)c1ccc([S+](N)([O-])=NC(=O)Nc2ccc(Cl)cc2)cc1 (centres undefined)	> 20 µg/mL	0%	
C=CCN[S+]([O-])(=NC(=O)Nc1ccc(Cl)cc1)c1ccc(C)cc1 (centres undefined)	10 µg/mL (≈ 27.5 µM)	45%	
CCCC[S+]([O-])(=NC(=O)Nc1ccc(Cl)cc1)NC (centres undefined)	> 20 µg/mL		inhibition in vivo at 300 mg/kg (Mus musculus [7]): 7%
CCCCNC(=O)N=[S+](N)([O-])c1ccc(C)cc1 (centres undefined)	> 20 µg/mL		inhibition in vivo at 300 mg/kg (Mus musculus [7]): 12%
Cc1cc([S+](N)([O-])=NC(=O)Nc2ccc(Cl)cc2)cc(C)c1C (centres undefined)	12.7 µg/mL (≈ 36.1 µM)		inhibition in vivo at 19 mg/kg (Mus musculus [13]): 95%
CN[S+]([O-])(=NC(=O)Nc1ccc(Cl)cc1)c1ccc(C)cc1 (centres undefined)	> 20 µg/mL		inhibition in vivo at 150 mg/kg (Mus musculus [14]): 93%; Activity [8]: 1.2 µM
